High-throughput results: PubChem, Sanford-Burnham Center for Chemical Genomics
Most compounds without a hit are left out; they make up all but 2.3% or so of the library.
DNMT1 inh = DNMT1 (human) enzyme inhibition; P26358; actives 0.83% (n = 360,000); DNMT1 molecular beacon, Hinp1I cleavage, fluorescence; inhibition (reported as % activation of signal), % at 10 µM; in the data active = inhibition above about 50%
Rpn11 inh = Rpn11 (human) deubiquitinase inhibition; O00487; human 26S proteasome, Ub4-pepOG fluorescence polarization; 20S core pre-blocked with epoxomicin; inhibition, % at 20 µM; actives 0.59% (n = 360,000); AID 588493;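 active = inhibition at 20 µM, scaled to each plate's controls, above about 33%, limit read from the data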
SUMO1 PPI mod = modulators of human SUMO1-mediated protein-protein interactions. P63165. SUMO1 binding to a labelled peptide, TR-FRET, 1 h. inhibition, % at 20 µM. actives 0.33% (n = 360,000); in the data active = inhibition above about 37%
Target sequence (P63165 whole entry, looked up): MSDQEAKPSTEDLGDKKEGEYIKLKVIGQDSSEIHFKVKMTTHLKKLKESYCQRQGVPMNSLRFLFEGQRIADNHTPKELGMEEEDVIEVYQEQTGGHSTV
Scp1 inh = Scp-1 (human) phosphatase inhibition; Q9GZU7; Recombinant Scp1, phosphopeptide, malachite green phosphate absorbance; inhibition, % at 20 µM; actives 0.88% (n = 340,000); AID 493091;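 active = inhibition above about 50% at 20 µM, limit read from the data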;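 also: plate controls were DMSO wells with enzyme for no effect and wells lacking enzyme for full effect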
Target sequence (Q9GZU7 76-261 limits assumed): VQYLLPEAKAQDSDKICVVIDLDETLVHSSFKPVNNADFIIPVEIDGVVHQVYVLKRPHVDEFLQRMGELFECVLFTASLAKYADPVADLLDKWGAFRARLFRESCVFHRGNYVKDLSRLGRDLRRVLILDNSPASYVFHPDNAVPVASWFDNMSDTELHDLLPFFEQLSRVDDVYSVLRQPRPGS
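Test system: SCP-1 catalytic domain; Buffer or medium: Acidic Tris acetate buffer with magnesium and detergent; Also added: Phosphorylated 17-residue peptide substrate; Compound: single 20 µM dose, 1% DMSO; Schedule: enzyme reaction 45 min at room temperature, colour 5 min, stabilisation 30 min; Signal: Phosphate-binding colour reagent, absorbance read at 630 nm.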
STEP block = STEP (human) phosphatase inhibition. P54829. recombinant STEP, OMFP fluorogenic substrate, fluorescence. inhibition, % at 20 µM. actives 0.25% (n = 360,000). AID 588621;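 active = inhibition at 20 µM, scaled per plate between control wells, above about 37%, limit read from the data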;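 also: 0% = DMSO with enzyme and substrate and 100% = substrate only without enzyme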
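medium = Bis-Tris buffer pH 6.0, 2.5 mM DTT, 0.005% Tween 20 | test system = STEP (striatal-enriched tyrosine phosphatase) enzyme, cell-free | measure = normalized % inhibition | compound dosing = 20 µM, 1% DMSO | also added = 25 µM OMFP | schedule = reaction 20 min, ambient temperature | measured by = fluorescence read at 480 nm ex / 540 nm em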
LMPTP inh = LMPTP (human) inhibition; P24666; recombinant LMPTP-A, OMFP fluorogenic substrate, fluorescence intensity; inhibition, % at 20 µM; actives 0.22% (n = 360,000);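 active = compounds that cut the enzyme signal by at least half of the control window in the single-dose screen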;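 also: plate controls were DMSO wells with enzyme plus substrate for no effect and substrate without enzyme for full effect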
Target sequence (P24666 whole entry, looked up): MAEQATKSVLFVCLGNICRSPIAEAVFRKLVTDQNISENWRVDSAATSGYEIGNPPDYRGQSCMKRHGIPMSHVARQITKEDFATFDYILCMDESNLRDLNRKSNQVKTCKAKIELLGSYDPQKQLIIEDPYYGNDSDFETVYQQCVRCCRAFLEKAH
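Test system: LMPTP-A phosphatase enzyme; input: 0.625 nM LMPTP-A final; reagent: OMFP substrate, 400 µM final; compound dosing: 20 µM single dose, 3% DMSO; incubation: 50 min dark incubation at room temperature; measured by: endpoint fluorescence intensity from OMFP dephosphorylation; measure: % inhibition relative to no-enzyme and uninhibited control wells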
Scp-1 conf = Scp-1 (human) inhibition, single-dose confirmed. shares compounds with Scp1 inh. recombinant SCP-1 catalytic domain, phosphate release, malachite green absorbance. inhibition, % at 20 µM. actives 61% (n = 2,500). AID 540281;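 also: plate controls were DMSO with enzyme for no effect and buffer wells lacking enzyme for full effect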
MG interference = colorimetric interference in Scp-1 counter-screen | shares compounds with Scp1 inh | Colorimetric interference counterscreen, malachite green absorbance 630 nm | apparent inhibition (interference), % at 20 µM | 2,500 tested, under 10 active | AID 540313;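 also: compounds added after enzyme reaction finished so only phosphate colour detection is probed; plate controls were DMSO wells with completed Scp-1 reaction for no effect and substrate wells lacking enzyme for full effect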
Scp1 DSF = binds human Scp-1, shifting its melting temperature; shares compounds with Scp1 inh; Recombinant SCP1, Sypro Orange thermal shift Tm; thermal shift relative to vanadate control, % at 40 µM; actives 25% (n = 1,500); AID 540329;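 active = substances whose mean melting-temperature shift, as a percentage of the reference inhibitor's shift, reaches about 5.3%, limit read from the data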;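 also: 0% = Tm of DMSO wells and 100% = Tm with sodium orthovanadate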
Active calls of the source: *; . = no result given.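 The calls were made as follows, unless noted: active = inhibition of at least 30% at 20 µM; inactive = the rest.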

SMILES	DNMT1 inh	Rpn11 inh	SUMO1 PPI mod	Scp1 inh	STEP block	LMPTP inh	Scp-1 conf	MG interference	others
CCn1nc([N+](=O)[O-])c2c(-c3nc4ccccc4o3)c(N)n(CCCOC)c2c1=O	35	-9	18	85*	10	23	78*	-10	Scp1 DSF=2
Cc1ccc(N(CC(=O)O)S(C)(=O)=O)cc1Cl	1	0	-1	-3	0	-2	.	.
CCC1(c2ccc(F)cc2)NC(=O)N(CC(=O)NCC(=O)Nc2cccc(C)c2C)C1=O (stereo unspecified)	2	1	2	-3	0	0	-15	-11
COc1ccc(C2/C(=C(/O)c3ccccc3)C(=O)C(=O)N2C)cc1OC (stereo unspecified)	0	1	-4	-9	-1	-2	.	.
CCC1CCCCN1S(=O)(=O)c1ccc2[nH]c(=O)ccc2c1 (stereo unspecified)	11	2	2	58*	1	12	49*	0	Scp1 DSF=3
CCCOCC(O)CCc1n[nH]c(=S)n1-c1ccccc1 (stereo unspecified)	8	-4	-2	60*	-1	1	-7	-6
Cn1nc(CC(=O)NC2CCCCCC2)c2ccccc2c1=O	2	-4	-2	76*	4	-2	-17	-16
Cc1nc(COC(=O)c2ccc(CO)cc2)cs1	0	2	-2	0	0	-2	.	.
CC(=O)OC1C2CCC1C([N+]1(C)CCCCC1)CC2 (stereo unspecified)	-1	-4	-3	94*	1	-2	95*	-6	Scp1 DSF=-25
Cc1ccnc(NS(=O)(=O)c2ccc(N3C(=O)c4c(Cl)c(Cl)c(Cl)c(Cl)c4C3=O)cc2)n1	12	6	29	67*	17	0	27	-14
Cc1nn(CC(=O)NC2C(=O)N3C(C(=O)O)=C(CSc4nnnn4C)CSC23)cc1Br (stereo unspecified)	2	-5	-1	10	-1	0	.	.
O=C(COC(=O)c1ccc(S(=O)(=O)N2CCCCC2)cc1)Nc1ccccc1Cl	6	0	2	4	-1	-1	.	.
Cc1cccc2cc(/C=N/NC(=O)c3ccccc3O)c(Cl)nc12	10	32	2	95*	4	12	73*	-19	Scp1 DSF=4
O=C(Cn1c(=S)[nH]c2ccccc2c1=O)NCCc1ccccc1	2	-6	-10	-2	2	-2	.	.
CC(=O)N1CCN(c2ccc(NCc3ccccc3)cc2)CC1	-9	-4	-5	-5	4	-1	.	.
CCn1c(=O)c(NC(=O)c2ccccc2)c2n(c1=S)CCCCC2	1	-6	2	61*	-5	-2	40*	-14	Scp1 DSF=-13
Cc1c(CCC(=O)NCC(=O)NCC(=O)O)c(=O)oc2cc3oc4c(c3cc12)CCCC4	1	-2	7	1	0	1	.	.
CCOc1ccc(N2C(=O)CNC2=S)cc1	0	-1	1	-2	3	0	.	.
O=C1CC(C(=O)Nc2ccc(O)c(C(=O)O)c2)C(c2ccccc2)O1 (stereo unspecified)	3	-6	1	51*	2	0	30*	-7	Scp1 DSF=3
O=C(CCNS(=O)(=O)c1ccc(Br)cc1)N1CCCCCCC1	1	4	1	5	0	3	.	.
CCC(=O)Nc1cccc(-c2cc3ccccc3oc2=O)c1	2	2	-20	-3	-2	0	.	.
O=C1[C@H]2[C@@H](c3ccccc3)N[C@]3(CCCN(Cc4ccc(Br)cc4)C3=O)[C@H]2C(=O)N1Cc1ccccc1	12	-7	4	.	1	1	.	.
COc1ccc(/C=C2\SC(=O)N(CCCC(=O)Nc3ccc(C(=O)O)cc3)C2=O)cc1OC	1	5	-25	-9	2	1	.	.
O=C(CN1C(=O)N/C(=C\c2ccccc2OCc2ccc(C(=O)O)cc2)C1=O)Nc1ccc(F)cc1	-2	11	-17	70*	7	1	65*	-20	Scp1 DSF=-3
CC(=O)Nc1ccc(S(=O)(=O)N2CCC(C(=O)N[C@@H](C)C(=O)NC3CCCC3)CC2)cc1	3	-4	-3	-1	-2	0	.	.
SMILES	DNMT1 inh	Rpn11 inh	SUMO1 PPI mod	Scp1 inh	STEP block	LMPTP inh	Scp-1 conf	MG interference	others
COc1cc(Br)c(/C=C/c2ccc3cccc(O)c3n2)cc1OC	-9	-3	5	-10	4	3	.	.
CC1=CC(C)(C)NC(=S)N1c1cccc(Cl)c1	-2	-1	3	-10	0	-2	.	.
Cc1noc(C)c1C(=O)Nc1nnc(-c2ccccc2)s1	0	3	2	67*	6	-1	-24	-22
CCc1cc(C(=O)N2CCCC(C(=O)c3cccc4ccccc34)C2)n(C)n1 (stereo unspecified)	0	-4	-4	-7	4	0	.	.
COc1ccc(Br)cc1CN(C)CC(=O)Nc1ccccc1Cl	0	3	-1	1	0	2	.	.
CN(C)S(=O)(=O)c1ccc(C(=O)NCC[N+]2(C)CCCCCC2)o1	-1	-4	4	68*	-4	-3	-21	-19
O=C(CSc1ncnc2c1nnn2Cc1ccccc1F)NCC1CCCO1 (stereo unspecified)	-1	-13	1	-5	-3	0	.	.
COc1ccc(F)cc1C(=O)C1CCCN(Cc2ccc(Sc3nncn3C)o2)C1 (stereo unspecified)	-1	1	0	5	-5	0	.	.
Cc1c(C(=O)N/N=C/c2cccc(O)c2)nnn1-c1nonc1N	0	-1	-12	-2	7	0	.	.
Cn1c(=O)n(C)c2cc3[nH]cnc3cc21	-1	1	2	-12	2	0	.	.
COc1ccc(OC)c(NC(=O)CN(C)CC(=O)Nc2ccccc2Cl)c1	-1	3	2	58*	-2	0	7	-4
COc1ccc(OC)c(NC(=O)c2nc(S(=O)(=O)Cc3ccccc3)ncc2Cl)c1	-1	-24	-10	3	1	2	.	.
CCCCN1C(=O)N(CCc2ccc(F)cc2)S(=O)(=O)c2cc(C(F)(F)F)ccc21	10	0	5	4	4	3	.	.
O=C(CCc1nnc2ccc(NCc3ccco3)nn12)Nc1ccccn1	13	-2	14	59*	3	-1	52*	-15	Scp1 DSF=1
